Experiments:
Angiotensin II receptor = target: T1, Angiotensin II receptor (Rattus norvegicus, UniProt P29089+P25095+P35351); test: Tested for the binding affinity using radioligand [125I]-Sar1 Ile8-AII in the rat adrenal capsular membranes (adrenal cortex); type: cell membranes
T1 sequence (P29089 whole entry): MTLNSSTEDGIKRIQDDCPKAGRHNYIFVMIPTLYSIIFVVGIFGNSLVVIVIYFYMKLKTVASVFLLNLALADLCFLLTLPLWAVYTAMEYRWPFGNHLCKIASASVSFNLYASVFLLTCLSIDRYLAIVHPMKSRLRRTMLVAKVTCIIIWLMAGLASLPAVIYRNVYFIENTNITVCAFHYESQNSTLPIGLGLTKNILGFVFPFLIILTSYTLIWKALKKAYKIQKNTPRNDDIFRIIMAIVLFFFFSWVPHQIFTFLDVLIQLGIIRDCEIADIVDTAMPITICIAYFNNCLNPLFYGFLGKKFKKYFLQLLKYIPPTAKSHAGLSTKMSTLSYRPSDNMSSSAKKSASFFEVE
T1 sequence (P25095 whole entry): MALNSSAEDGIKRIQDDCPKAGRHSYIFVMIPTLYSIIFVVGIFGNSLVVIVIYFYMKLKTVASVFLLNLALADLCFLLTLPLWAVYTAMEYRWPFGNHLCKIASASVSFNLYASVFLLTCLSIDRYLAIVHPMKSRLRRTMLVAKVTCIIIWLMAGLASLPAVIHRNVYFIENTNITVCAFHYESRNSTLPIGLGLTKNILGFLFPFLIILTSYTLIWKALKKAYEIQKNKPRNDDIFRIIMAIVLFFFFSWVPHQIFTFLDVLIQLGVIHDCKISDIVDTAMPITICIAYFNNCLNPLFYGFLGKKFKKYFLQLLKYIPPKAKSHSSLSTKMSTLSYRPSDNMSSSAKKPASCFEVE
T1 sequence (P35351 whole entry): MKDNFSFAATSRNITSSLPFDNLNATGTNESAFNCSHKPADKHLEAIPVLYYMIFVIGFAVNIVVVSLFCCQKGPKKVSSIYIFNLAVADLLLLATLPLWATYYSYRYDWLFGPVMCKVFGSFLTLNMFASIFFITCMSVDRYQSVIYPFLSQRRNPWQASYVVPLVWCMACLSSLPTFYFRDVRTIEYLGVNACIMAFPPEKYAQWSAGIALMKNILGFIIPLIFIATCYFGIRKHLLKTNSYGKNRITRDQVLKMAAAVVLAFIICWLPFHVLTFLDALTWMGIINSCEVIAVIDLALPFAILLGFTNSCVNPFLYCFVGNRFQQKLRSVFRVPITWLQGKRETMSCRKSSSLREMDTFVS
Procedure, shortened: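 Membranes from rat adrenal capsules, homogenized in 50 mM Tris-HCl, washed by repeated 50000g spins at 4 °C, resuspended in pH 7.4 sodium phosphate assay buffer with NaCl, EDTA, PMSF, protease inhibitors, BSA and bacitracin. Nonspecific binding defined with 1 uM unlabeled peptide. Bound label separated by vacuum filtration. Ki fitted from replicate curves.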

[1] = target: Angiotensin II receptor (Oryctolagus cuniculus); test: Tested for the antagonism of AII-induced contraction in rabbit endothelium-denuded aorta strips

| Ki (Angiotensin II receptor) | pA2 [1] | SMILES |
| --- | --- | --- |
| > 10 µM | < 5 | CCCCc1nc(Cl)c(CO)n1Cc1ccc(-c2ccoc2C(=O)O)cc1 |
| 14.5 µM | < 5 | CCCCc1nc(Cl)c(CO)n1Cc1ccc(-c2ccsc2C(=O)O)cc1 |
| 9.8 µM | < 5 | CCCCc1nc(Cl)c(CO)n1Cc1ccc(-c2ncccc2C(=O)O)cc1 |
| > 10 µM | < 5 | CCCCc1nc(Cl)c(CO)n1Cc1ccc(-c2ccccc2C(=O)O)s1 |
| > 10 µM | < 5 | CCCCc1nc(CO)c(Cl)n1Cc1ccc(-c2ncccc2C(=O)O)cc1 |
| 3.3 µM | 6.1 | CCCCc1nc(Cl)c(CO)n1Cc1ccc(-c2cccnc2C(=O)O)cc1 |
| > 10 µM | < 5 | CCCCc1nc(Cl)c(CO)n1Cc1ccc(-c2nc(C)sc2C(=O)O)cc1 |
| > 10 µM | < 5 | CCCCc1nc(CO)c(Cl)n1Cc1ccc(-c2cccnc2C(=O)O)cc1 |
| > 10 µM | 5.2 | CCCCc1nc(Cl)c(CO)n1Cc1ccc(-c2ccccc2C(=O)O)o1 |
| > 10 µM | 6 | CCCCc1nc(CO)c(Cl)n1Cc1ccc(-c2ccoc2C(=O)O)cc1 |
| > 10 µM | <= 5 | CCCCc1nc(CO)c(Cl)n1Cc1ccc(-c2nc(C)sc2C(=O)O)cc1 |
| 6.7 µM | < 5 | CCCCc1nc(Cl)c(CO)n1Cc1ccc(-c2cnccc2C(=O)O)cc1 |

— ChEMBL document CHEMBL1127862, “Nonpeptide angiotensin II receptor antagonists. Synthesis, in vitro activity, and molecular modeling studies of N-[(heterobiaryl)methyl] imidazoles” (J Med Chem, 1994)
